By EC50 is commonly meant the concentration needed to bring the measured effect to its halfway point.

Molecules are shown by their SMILES. Records with an inconclusive call do not appear. Calls of active or inactive are those of the source.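 Rule for the calls: active = dose curve converging in at least two of three replicates, whether well supported or a less certain trend; inactive = fewer than two replicates with a converged curve.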

Experimental findings from PubChem BioAssay AID1736 (Vanderbilt High Throughput Screening Facility, 2009) are described below.

Chain of Solute carrier family 12 member 5 (Homo sapiens) (Q9H2X9 whole entry, looked up): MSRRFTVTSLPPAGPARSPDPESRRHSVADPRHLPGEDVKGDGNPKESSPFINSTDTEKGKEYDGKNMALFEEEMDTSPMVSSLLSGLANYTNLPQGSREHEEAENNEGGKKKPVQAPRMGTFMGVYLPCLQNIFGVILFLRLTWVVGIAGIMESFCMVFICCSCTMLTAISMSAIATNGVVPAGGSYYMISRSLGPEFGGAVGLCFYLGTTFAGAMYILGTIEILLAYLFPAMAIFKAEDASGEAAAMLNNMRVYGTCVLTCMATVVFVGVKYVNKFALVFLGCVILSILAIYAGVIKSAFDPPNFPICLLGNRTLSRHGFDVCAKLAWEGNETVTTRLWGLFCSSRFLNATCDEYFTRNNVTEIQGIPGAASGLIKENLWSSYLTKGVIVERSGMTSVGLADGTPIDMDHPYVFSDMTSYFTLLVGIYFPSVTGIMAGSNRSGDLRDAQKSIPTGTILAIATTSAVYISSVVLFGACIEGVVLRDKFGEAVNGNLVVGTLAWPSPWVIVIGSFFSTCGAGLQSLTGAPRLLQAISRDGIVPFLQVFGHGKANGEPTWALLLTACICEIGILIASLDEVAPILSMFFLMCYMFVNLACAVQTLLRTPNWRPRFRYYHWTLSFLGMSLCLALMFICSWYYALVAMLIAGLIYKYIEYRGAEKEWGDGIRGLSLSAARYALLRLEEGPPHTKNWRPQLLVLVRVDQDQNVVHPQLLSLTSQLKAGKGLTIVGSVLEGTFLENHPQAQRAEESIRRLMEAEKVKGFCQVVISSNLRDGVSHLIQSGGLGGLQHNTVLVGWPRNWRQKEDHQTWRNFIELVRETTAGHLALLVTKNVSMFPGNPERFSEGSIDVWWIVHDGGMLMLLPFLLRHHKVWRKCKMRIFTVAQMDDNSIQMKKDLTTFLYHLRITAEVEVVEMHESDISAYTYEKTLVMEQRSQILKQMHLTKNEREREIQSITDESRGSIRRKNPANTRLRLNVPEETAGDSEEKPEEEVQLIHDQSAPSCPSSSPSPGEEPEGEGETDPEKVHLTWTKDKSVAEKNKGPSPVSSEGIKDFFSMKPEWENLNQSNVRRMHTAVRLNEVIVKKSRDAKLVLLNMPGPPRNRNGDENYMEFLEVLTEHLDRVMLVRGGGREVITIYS

The target of the assay is Solute carrier family 12 member 5 (Homo sapiens) (UniProt Q9H2X9). The assay is described as follows: concentration-response of KCC2 transport modulators – cell-based, HEK293 KCC2, FluoZin-2 fluorescence, dose response (AID 1736). The note with it: HEK293-KCC2 thallium flux. A digest of the protocol:
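Material: KCC2-expressing HEK cells. Medium: HEPES-buffered HBSS plus 0.2 mM ouabain. Probe or stimulus: thallium-containing stimulus buffer for thallium flux. Doses: 11-point threefold dilution series, top dose 30 µM. Technique: thallium-flux fluorescence, FluoZin-2, 480/540 nm. Read-out basis: EC50 from normalized 10–20 s fluorescence slope. Repeats: triplicate wells, each replicate curve fitted separately.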
Take `N#CC1=C(N)NC(SCc2ccccc2)=C(C#N)C12CCCCC2`: the EC50 entry is “inactive”.
The result for `C/C(=N\NC(=O)c1ccc(Br)cc1)C1C(=O)c2ccccc2C1=O` reads “inactive”; that for `COc1ccccc1NC(=S)N=Nc1c(O)[nH]c2ccc(Br)cc12`, 0.508 µM; that for `Cc1cccc(NC(=S)N=Nc2c(O)n(CN3CCOCC3)c3ccccc23)c1C`, “inactive”.
As to `NC(=S)N=Nc1c(O)n(Cc2ccccc2)c2ccccc12`, the EC50 is 0.427 µM.
The result for `O=C(Nn1c(O)c(C=C2N=c3ccccc3=N2)sc1=S)c1ccccc1` reads “inactive”; that for `O=C(Nn1c(O)c(C=C2N=c3ccccc3=N2)sc1=S)c1ccccc1Cl`, 0.117 µM.
The result for `Cc1ccc(/C=C2\SC(=S)N(/N=C/c3cc([N+](=O)[O-])ccc3O)C2=O)o1` reads “inactive”; that for `O=C1C2Sc3[nH]c(=O)sc3C(c3ccccc3)C2C(=O)N1c1ccccc1` (centres undefined), 0.0677 µM.
